Assay results reported in ChEMBL document CHEMBL1932999, “Increased susceptibility to resveratrol of Helicobacter pylori strains isolated from patients with gastric carcinoma” (2011).
Values after ≈ are worked out from the molar mass of the structure shown.

Experiments:
[1] = tested on: Helicobacter pylori; experiment: Antibacterial activity against CagA-expressing Helicobacter pylori G39 isolated from chronic gastritis patient after 48 hrs compound exposure followed by incubation on Columbia-blood agar plate for 3 to 5 days; assay type: functional
In short: (§1)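 Compound dissolved in water with 4% DMSO, filter-sterilized, and serially twofold diluted in Brucella broth with 10% bovine fetal serum. Inoculum from 48 h microaerobic Brucella agar-BFS cultures, added at approximately 10^6 CFU/mL final. Broth incubated microaerobically at 37 °C for 24 or 48 h, then each dilution subcultured onto Columbia-blood agar. MBC is the lowest concentration with no growth on subculture. Triplicate; mean ± SD.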

[2] = tested on: Helicobacter pylori; experiment: Antibacterial activity against CagA-expressing Helicobacter pylori 10K isolated from gastric carcinoma patient after 48 hrs compound exposure followed by incubation on Columbia-blood agar plate for 3 to 5 days; assay type: functional; in short: as §1
[3] = tested on: Helicobacter pylori; experiment: Antibacterial activity against CagA-expressing Helicobacter pylori SI10 isolated from chronic gastritis patient after 48 hrs compound exposure followed by incubation on Columbia-blood agar plate for 3 to 5 days; assay type: functional
In short: (§2)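 Broth microdilution MBC against clinical H. pylori isolates (cagA by PCR; stocks kept frozen in Columbia broth with 20% glycerol). Compound dissolved in water with 4% DMSO, filter-sterilized, double diluted in Brucella broth with 10% fetal bovine serum. Inoculum about 10^6 CFU/mL from 48 h microaerobic Brucella agar-BFS cultures. Plates held microaerobically at 37 °C for 24 and 48 h. Each well was then spotted onto Columbia-blood agar for 3-5 days. MBC is the lowest concentration giving no regrowth. Triplicate, mean ± SD.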

[4] = tested on: Helicobacter pylori; experiment: Antibacterial activity against CagA-deficient Helicobacter pylori 328 KM isolated from chronic gastritis patient after 48 hrs compound exposure followed by incubation on Columbia-blood agar plate for 3 to 5 days; assay type: functional; in short: as §1
[5] = tested on: Helicobacter pylori; experiment: Antibacterial activity against CagA-expressing Helicobacter pylori 2Ca isolated from gastric carcinoma patient after 48 hrs compound exposure followed by incubation on Columbia-blood agar plate for 3 to 5 days; assay type: functional; in short: as §1
[6] = tested on: Helicobacter pylori; experiment: Antibacterial activity against CagA-expressing Helicobacter pylori CCUG17874 isolated from chronic gastritis patient after 48 hrs compound exposure followed by incubation on Columbia-blood agar plate for 3 to 5 days; assay type: functional; in short: as §1
[7] = tested on: Helicobacter pylori; experiment: Bactericidal activity against CagA-deficient Helicobacter pylori 328 KM isolated from chronic gastritis patient compound exposure followed by incubation on Columbia-blood agar plate for 3 to 5 days; assay type: functional, organism-based; settings: TDE = time-dependent effect; in short: as §2
[8] = tested on: Helicobacter pylori; experiment: Antibacterial activity against CagA-deficient Helicobacter pylori G21b isolated from chronic gastritis patient after 24 hrs compound exposure followed by incubation on Columbia-blood agar plate for 3 to 5 days; assay type: functional; in short: as §1
[9] = tested on: Helicobacter pylori; experiment: Antibacterial activity against CagA-expressing Helicobacter pylori G20 isolated from chronic gastritis patient after 24 hrs compound exposure followed by incubation on Columbia-blood agar plate for 3 to 5 days; assay type: functional; in short: as §1
[10] = tested on: Helicobacter pylori; experiment: Antibacterial activity against CagA-expressing Helicobacter pylori 3Cb isolated from gastric carcinoma patient after 48 hrs compound exposure followed by incubation on Columbia-blood agar plate for 3 to 5 days; assay type: functional; in short: as §1
[11] = tested on: Helicobacter pylori; experiment: Bactericidal activity against CagA-expressing Helicobacter pylori G27 isolated from chronic gastritis patient compound exposure followed by incubation on Columbia-blood agar plate for 3 to 5 days; assay type: functional; settings: TDE = time-dependent effect; in short: as §2
[12] = tested on: Helicobacter pylori; experiment: Antibacterial activity against CagA-expressing Helicobacter pylori G27 isolated from chronic gastritis patient after 24 hrs compound exposure followed by incubation on Columbia-blood agar plate for 3 to 5 days; assay type: functional; in short: as §1
[13] = tested on: Helicobacter pylori; experiment: Bactericidal activity against CagA-deficient Helicobacter pylori G204 isolated from chronic gastritis patient compound exposure followed by incubation on Columbia-blood agar plate for 3 to 5 days; assay type: functional, organism-based; settings: TDE = time-dependent effect; in short: as §2
[14] = tested on: Helicobacter pylori; experiment: Antibacterial activity against CagA-expressing Helicobacter pylori 328 isolated from chronic gastritis patient after 24 hrs compound exposure followed by incubation on Columbia-blood agar plate for 3 to 5 days; assay type: functional; in short: as §1
[15] = tested on: Helicobacter pylori; experiment: Antibacterial activity against CagA-expressing Helicobacter pylori 4Cb isolated from gastric carcinoma patient after 24 hrs compound exposure followed by incubation on Columbia-blood agar plate for 3 to 5 days; assay type: functional; in short: as §1
[16] = tested on: Helicobacter pylori; experiment: Bactericidal activity against CagA-expressing Helicobacter pylori CCUG17874 isolated from chronic gastritis patient compound exposure followed by incubation on Columbia-blood agar plate for 3 to 5 days; assay type: functional, organism-based; settings: TDE = time-dependent effect; in short: as §2
[17] = tested on: Helicobacter pylori; experiment: Antibacterial activity against CagA-expressing Helicobacter pylori MDO21 isolated from chronic gastritis patient after 24 hrs compound exposure followed by incubation on Columbia-blood agar plate for 3 to 5 days; assay type: functional; in short: as §1
[18] = tested on: Helicobacter pylori; experiment: Antibacterial activity against CagA-deficient Helicobacter pylori G104 isolated from chronic gastritis patient after 48 hrs compound exposure followed by incubation on Columbia-blood agar plate for 3 to 5 days; assay type: functional; in short: as §1
[19] = tested on: Helicobacter pylori; experiment: Antibacterial activity against CagA-expressing Helicobacter pylori MD6 isolated from chronic gastritis patient after 48 hrs compound exposure followed by incubation on Columbia-blood agar plate for 3 to 5 days; assay type: functional; in short: as §1
[20] = tested on: Helicobacter pylori; experiment: Bactericidal activity against CagA-expressing Helicobacter pylori SI10 isolated from chronic gastritis patient compound exposure followed by incubation on Columbia-blood agar plate for 3 to 5 days; assay type: functional, organism-based; settings: TDE = time-dependent effect; in short: as §2
[21] = tested on: Helicobacter pylori; experiment: Antibacterial activity against CagA-expressing Helicobacter pylori 18K7 isolated from gastric carcinoma patient after 24 hrs compound exposure followed by incubation on Columbia-blood agar plate for 3 to 5 days; assay type: functional; in short: as §1
[22] = tested on: Helicobacter pylori; experiment: Antibacterial activity against CagA-expressing Helicobacter pylori 2Ca isolated from gastric carcinoma patient after 24 hrs compound exposure followed by incubation on Columbia-blood agar plate for 3 to 5 days; assay type: functional; in short: as §1
[23] = tested on: Helicobacter pylori; experiment: Antibacterial activity against CagA-expressing Helicobacter pylori 3Cb isolated from gastric carcinoma patient after 24 hrs compound exposure followed by incubation on Columbia-blood agar plate for 3 to 5 days; assay type: functional; in short: as §1
[24] = tested on: Helicobacter pylori; experiment: Antibacterial activity against CagA-expressing Helicobacter pylori 17C7 isolated from gastric carcinoma patient after 24 hrs compound exposure followed by incubation on Columbia-blood agar plate for 3 to 5 days; assay type: functional; in short: as §1
[25] = tested on: Helicobacter pylori; experiment: Antibacterial activity against CagA-expressing Helicobacter pylori 18C7 isolated from gastric carcinoma patient after 24 hrs compound exposure followed by incubation on Columbia-blood agar plate for 3 to 5 days; assay type: functional; in short: as §1
[26] = tested on: Helicobacter pylori; experiment: Antibacterial activity against CagA-deficient Helicobacter pylori G204 isolated from chronic gastritis patient after 24 hrs compound exposure followed by incubation on Columbia-blood agar plate for 3 to 5 days; assay type: functional; in short: as §1
[27] = tested on: Helicobacter pylori; experiment: Antibacterial activity against CagA-expressing Helicobacter pylori 18C7 isolated from gastric carcinoma patient after 48 hrs compound exposure followed by incubation on Columbia-blood agar plate for 3 to 5 days; assay type: functional; in short: as §1
[28] = tested on: Helicobacter pylori; experiment: Antibacterial activity against CagA-deficient Helicobacter pylori 328 KM isolated from chronic gastritis patient after 24 hrs compound exposure followed by incubation on Columbia-blood agar plate for 3 to 5 days; assay type: functional; in short: as §1
[29] = tested on: Helicobacter pylori; experiment: Antibacterial activity against CagA-expressing Helicobacter pylori 10Kb isolated from gastric carcinoma patient after 24 hrs compound exposure followed by incubation on Columbia-blood agar plate for 3 to 5 days; assay type: functional; in short: as §1
[30] = tested on: Helicobacter pylori; experiment: Antibacterial activity against CagA-expressing Helicobacter pylori Ma01 isolated from chronic gastritis patient after 24 hrs compound exposure followed by incubation on Columbia-blood agar plate for 3 to 5 days; assay type: functional; in short: as §1
[31] = tested on: Helicobacter pylori; experiment: Bactericidal activity against CagA-expressing Helicobacter pylori G20 isolated from chronic gastritis patient compound exposure followed by incubation on Columbia-blood agar plate for 3 to 5 days; assay type: functional, organism-based; settings: TDE = time-dependent effect; in short: as §2
[32] = tested on: Helicobacter pylori; experiment: Antibacterial activity against CagA-expressing Helicobacter pylori 1C1 isolated from gastric carcinoma patient after 24 hrs compound exposure followed by incubation on Columbia-blood agar plate for 3 to 5 days; assay type: functional; in short: as §1
[33] = tested on: Helicobacter pylori; experiment: Antibacterial activity against CagA-deficient Helicobacter pylori Ba142 isolated from chronic gastritis patient after 48 hrs compound exposure followed by incubation on Columbia-blood agar plate for 3 to 5 days; assay type: functional; in short: as §1
[34] = tested on: Helicobacter pylori; experiment: Bactericidal activity against CagA-expressing Helicobacter pylori Ma01 isolated from chronic gastritis patient compound exposure followed by incubation on Columbia-blood agar plate for 3 to 5 days; assay type: functional, organism-based; settings: TDE = time-dependent effect; in short: as §2
[35] = tested on: Helicobacter pylori; experiment: Antibacterial activity against CagA-expressing Helicobacter pylori 328 isolated from chronic gastritis patient after 48 hrs compound exposure followed by incubation on Columbia-blood agar plate for 3 to 5 days; assay type: functional; in short: as §1

SMILES: Oc1ccc(/C=C/c2cc(O)cc(O)c2)cc1 [RESVERATROL]
- MBC [1]: 320 µg/mL (≈ 1400 µM)
- MBC [2]: 74 µg/mL (≈ 324 µM)
- MBC [3]: 295 µg/mL (≈ 1290 µM)
- MBC [4]: 147 µg/mL (≈ 644 µM)
- MBC [5]: 160 µg/mL (≈ 701 µM)
- MBC [6]: 295 µg/mL (≈ 1290 µM)
- Activity [7]: tde
- MBC [8]: 295 µg/mL (≈ 1290 µM)
- MBC [9]: 1280 µg/mL (≈ 5610 µM)
- MBC [10]: 40 µg/mL (≈ 175 µM)
- Activity [11]: tde
- MBC [12]: 295 µg/mL (≈ 1290 µM)
- Activity [13]: tde
- MBC [14]: 295 µg/mL (≈ 1290 µM)
- MBC [15]: 147 µg/mL (≈ 644 µM)
- Activity [16]: tde
- MBC [17]: 295 µg/mL (≈ 1290 µM)
- MBC [18]: 295 µg/mL (≈ 1290 µM)
- MBC [19]: 295 µg/mL (≈ 1290 µM)
- Activity [20]: tde
- MBC [21]: 147 µg/mL (≈ 644 µM)
- MBC [22]: 160 µg/mL (≈ 701 µM)
- MBC [23]: 40 µg/mL (≈ 175 µM)
- MBC [24]: 37 µg/mL (≈ 162 µM)
- MBC [25]: 37 µg/mL (≈ 162 µM)
- MBC [26]: 648 µg/mL (≈ 2840 µM)
- MBC [27]: 37 µg/mL (≈ 162 µM)
- MBC [28]: 147 µg/mL (≈ 644 µM)
- MBC [29]: 147 µg/mL (≈ 644 µM)
- MBC [30]: 589 µg/mL (≈ 2580 µM)
- Activity [31]: tde
- MBC [32]: 80 µg/mL (≈ 350 µM)
- MBC [33]: 295 µg/mL (≈ 1290 µM)
- Activity [34]: tde
- MBC [35]: 295 µg/mL (≈ 1290 µM)
